ChEMBL document CHEMBL1138748, “A prodrug approach toward the development of water soluble fluoroquinolones and structure--activity relationships of quinoline-3-carboxylic acids” (2004)
Values after ≈ are worked out from the molar mass of the structure shown.

How the values were obtained:
Type in all cases: functional
Enterococcus faecalis = assay: Antibacterial activity against Enterococcus faecalis strain 29212
Method in brief: (§1)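 Broth microdilution MIC run to NCCLS standards: serial 2-fold dilutions in cation-adjusted Mueller–Hinton broth, inoculum ~5 × 10^5 CFU/mL, incubated 35 °C for 18–24 h. Trays were read by eye, and the MIC was taken as the lowest concentration giving complete growth inhibition (no visible turbidity).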

Staphylococcus aureus [1] = assay: Antibacterial activity against Staphylococcus aureus strain St au 33591 MRSA; method in brief: as §1
Escherichia coli = assay: Antibacterial activity against Escherichia coli strain 25922; method in brief: as §1
Pseudomonas aeruginosa = assay: Antibacterial activity against Pseudomonas aeruginosa strain 27853; method in brief: as §1
Staphylococcus aureus [2] = assay: Antibacterial activity against Staphylococcus aureus strain St au 29213; method in brief: as §1

| SMILES | MIC (Enterococcus faecalis) | MIC (Staphylococcus aureus [1]) | MIC (Escherichia coli) | MIC (Pseudomonas aeruginosa) | MIC (Staphylococcus aureus [2]) |
| --- | --- | --- | --- | --- | --- |
| COc1c(N2C[C@@H](C)[C@@H](C)C2)c(F)cc2c(=O)c(C(=O)O)cn(-c3ccc(O)cc3)c12 | 6.25 µg/mL (≈ 14.7 µM) | 0.78 µg/mL (≈ 1.83 µM) | 0.78 µg/mL (≈ 1.83 µM) | 3.13 µg/mL (≈ 7.34 µM) | 0.78 µg/mL (≈ 1.83 µM) |
| CN1CCC2CN(c3nc4c(cc3F)c(=O)c(C(=O)O)cn4-c3ccc(O)cc3)CC21 (stereo not given) | 1.56 µg/mL (≈ 3.68 µM) | 0.2 µg/mL (≈ 0.471 µM) | 0.1 µg/mL (≈ 0.236 µM) | 6.25 µg/mL (≈ 14.7 µM) | 0.2 µg/mL (≈ 0.471 µM) |
| N[C@@H]1[C@H]2CN(c3nc4c(cc3F)c(=O)c(C(=O)O)cn4-c3ccc(O)cc3)C[C@@H]12 | 0.78 µg/mL (≈ 1.97 µM) | 0.2 µg/mL (≈ 0.505 µM) | 0.1 µg/mL (≈ 0.252 µM) | 0.78 µg/mL (≈ 1.97 µM) | 0.2 µg/mL (≈ 0.505 µM) |
| N[C@@H]1CN(c2nc3c(cc2F)c(=O)c(C(=O)O)cn3-c2ccc(O)cc2)CC12CC2 | 25 µg/mL (≈ 60.9 µM) | 1.56 µg/mL (≈ 3.8 µM) | 1.56 µg/mL (≈ 3.8 µM) | 3.13 µg/mL (≈ 7.63 µM) | 1.56 µg/mL (≈ 3.8 µM) |
| COc1c(N2CC3CCCN(C)C3C2)c(F)cc2c(=O)c(C(=O)O)cn(-c3ccc(O)cc3)c12 (stereo not given) | 12.5 µg/mL (≈ 26.7 µM) | 1.56 µg/mL (≈ 3.34 µM) | 0.4 µg/mL (≈ 0.856 µM) | 6.25 µg/mL (≈ 13.4 µM) | 0.78 µg/mL (≈ 1.67 µM) |
| N[C@@H]1CCC[C@@H]2CN(c3nc4c(cc3F)c(=O)c(C(=O)O)cn4-c3ccc(O)cc3)C[C@@H]21 | 3.13 µg/mL (≈ 7.14 µM) | 0.4 µg/mL (≈ 0.912 µM) | 3.13 µg/mL (≈ 7.14 µM) | 6.25 µg/mL (≈ 14.3 µM) | 0.4 µg/mL (≈ 0.912 µM) |
| COc1c(N2C[C@@H](N)C3(CC3)C2)c(F)cc2c(=O)c(C(=O)O)cn(-c3ccc(O)cc3)c12 | 6.25 µg/mL (≈ 14.2 µM) | 0.78 µg/mL (≈ 1.77 µM) | 0.4 µg/mL (≈ 0.91 µM) | 3.13 µg/mL (≈ 7.12 µM) | 0.78 µg/mL (≈ 1.77 µM) |
| COc1c(N2C[C@@H](C)N[C@@H](C)C2)c(F)cc2c(=O)c(C(=O)O)cn(-c3ccc(O)cc3)c12 | 50 µg/mL (≈ 113 µM) | 6.25 µg/mL (≈ 14.2 µM) | 1.56 µg/mL (≈ 3.53 µM) | 50 µg/mL (≈ 113 µM) | 3.13 µg/mL (≈ 7.09 µM) |
| C[C@H](N)[C@H]1CCN(c2nc3c(cc2F)c(=O)c(C(=O)O)cn3-c2ccc(O)cc2)C1 | 3.13 µg/mL (≈ 7.59 µM) | 0.78 µg/mL (≈ 1.89 µM) | 3.13 µg/mL (≈ 7.59 µM) | 3.13 µg/mL (≈ 7.59 µM) | 0.78 µg/mL (≈ 1.89 µM) |
| CC1CNCCN1c1nc2c(cc1F)c(=O)c(C(=O)O)cn2-c1ccc(O)cc1 (stereo not given) | 6.25 µg/mL (≈ 15.7 µM) | 0.78 µg/mL (≈ 1.96 µM) | 0.78 µg/mL (≈ 1.96 µM) | 6.25 µg/mL (≈ 15.7 µM) | 0.78 µg/mL (≈ 1.96 µM) |
| NC1CCN(c2nc3c(cc2F)c(=O)c(C(=O)O)cn3-c2ccc(O)cc2)C1 (stereo not given) | > 50 µg/mL | 0.78 µg/mL (≈ 2.03 µM) | 1.56 µg/mL (≈ 4.06 µM) | 1.56 µg/mL (≈ 4.06 µM) | 0.78 µg/mL (≈ 2.03 µM) |

The remaining lines, values ahead:

| MIC (Enterococcus faecalis) | MIC (Staphylococcus aureus [1]) | MIC (Escherichia coli) | MIC (Pseudomonas aeruginosa) | MIC (Staphylococcus aureus [2]) | SMILES |
| --- | --- | --- | --- | --- | --- |
| 12.5 µg/mL (≈ 31.5 µM) | 0.78 µg/mL (≈ 1.96 µM) | 3.13 µg/mL (≈ 7.88 µM) | 50 µg/mL (≈ 126 µM) | 0.78 µg/mL (≈ 1.96 µM) | C[C@@H]1C[C@H](N)CN1c1cc2c(cc1F)c(=O)c(C(=O)O)cn2-c1ccc(O)cc1 |
| 3.13 µg/mL (≈ 7.15 µM) | 0.4 µg/mL (≈ 0.914 µM) | 0.2 µg/mL (≈ 0.457 µM) | 6.25 µg/mL (≈ 14.3 µM) | 0.2 µg/mL (≈ 0.457 µM) | CN1CCCC2CN(c3cc4c(cc3F)c(=O)c(C(=O)O)cn4-c3ccc(O)cc3)CC21 (stereo not given) |
| 1.56 µg/mL (≈ 3.93 µM) | 0.2 µg/mL (≈ 0.503 µM) | 0.2 µg/mL (≈ 0.503 µM) | 1.56 µg/mL (≈ 3.93 µM) | 0.2 µg/mL (≈ 0.503 µM) | C[C@H]1CN(c2cc3c(cc2F)c(=O)c(C(=O)O)cn3-c2ccc(O)cc2)C[C@H]1N |
| 3.13 µg/mL (≈ 7.61 µM) | 0.4 µg/mL (≈ 0.972 µM) | 0.1 µg/mL (≈ 0.243 µM) | 3.13 µg/mL (≈ 7.61 µM) | 0.2 µg/mL (≈ 0.486 µM) | C[C@@H]1CN(c2cc3c(cc2F)c(=O)c(C(=O)O)cn3-c2ccc(O)cc2)C[C@H](C)N1 |
| 1.56 µg/mL (≈ 3.95 µM) | 0.1 µg/mL (≈ 0.253 µM) | 0.2 µg/mL (≈ 0.506 µM) | 3.13 µg/mL (≈ 7.92 µM) | 0.1 µg/mL (≈ 0.253 µM) | N[C@@H]1[C@H]2CN(c3cc4c(cc3F)c(=O)c(C(=O)O)cn4-c3ccc(O)cc3)C[C@@H]12 |
| 3.13 µg/mL (≈ 7.61 µM) | 0.78 µg/mL (≈ 1.9 µM) | 1.56 µg/mL (≈ 3.79 µM) | 25 µg/mL (≈ 60.8 µM) | 0.4 µg/mL (≈ 0.972 µM) | C[C@H](N)[C@H]1CCN(c2cc3c(cc2F)c(=O)c(C(=O)O)cn3-c2ccc(O)cc2)C1 |
| 6.25 µg/mL (≈ 15.3 µM) | 0.78 µg/mL (≈ 1.91 µM) | 0.78 µg/mL (≈ 1.91 µM) | 6.25 µg/mL (≈ 15.3 µM) | 0.4 µg/mL (≈ 0.977 µM) | N[C@H]1CN(c2cc3c(cc2F)c(=O)c(C(=O)O)cn3-c2ccc(O)cc2)CC12CC2 |
| 1.56 µg/mL (≈ 3.92 µM) | 0.4 µg/mL (≈ 1 µM) | 0.4 µg/mL (≈ 1 µM) | 0.78 µg/mL (≈ 1.96 µM) | 0.4 µg/mL (≈ 1 µM) | C[C@@H]1CN(c2nc3c(cc2F)c(=O)c(C(=O)O)cn3-c2ccc(O)cc2)C[C@H]1N |
| 6.25 µg/mL (≈ 15.2 µM) | 0.4 µg/mL (≈ 0.972 µM) | 1.56 µg/mL (≈ 3.79 µM) | 25 µg/mL (≈ 60.8 µM) | 0.4 µg/mL (≈ 0.972 µM) | C[C@H](N)[C@@H]1CCN(c2cc3c(cc2F)c(=O)c(C(=O)O)cn3-c2ccc(O)cc2)C1 |
| 25 µg/mL (≈ 60.8 µM) | 1.56 µg/mL (≈ 3.79 µM) | 3.13 µg/mL (≈ 7.61 µM) | 50 µg/mL (≈ 122 µM) | 1.56 µg/mL (≈ 3.79 µM) | C[C@@H](N)[C@H]1CCN(c2cc3c(cc2F)c(=O)c(C(=O)O)cn3-c2ccc(O)cc2)C1 |
| 6.25 µg/mL (≈ 15.7 µM) | 0.78 µg/mL (≈ 1.96 µM) | 1.56 µg/mL (≈ 3.93 µM) | 25 µg/mL (≈ 62.9 µM) | 0.4 µg/mL (≈ 1.01 µM) | NCC1CCN(c2cc3c(cc2F)c(=O)c(C(=O)O)cn3-c2ccc(O)cc2)C1 (stereo not given) |
| 3.13 µg/mL (≈ 7.39 µM) | 0.4 µg/mL (≈ 0.945 µM) | 1.56 µg/mL (≈ 3.68 µM) | 6.25 µg/mL (≈ 14.8 µM) | 0.4 µg/mL (≈ 0.945 µM) | O=C(O)c1cn(-c2ccc(O)cc2)c2cc(N3CC4CCCNC4C3)c(F)cc2c1=O (stereo not given) |
